{"source": "ChEMBL document CHEMBL1125917", "about": "“Synthesis of halogen-substituted 1,5-benzothiazepine derivatives and their vasodilating and hypotensive activities” (1991)", "key": {"Canis familiaris [1]": {"tested_on": "Canis familiaris", "assay": "Antihypertensive activity by the increase in the vertebral blood flow in anesthetized dogs expressed as duration of half of the maximum change in blood flow.", "assay_type": "functional, Canis lupus familiaris", "summary_of_the_method": "(§1)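 Anesthetized dogs; compounds given intraarterially. Vertebral blood flow recorded, and a dose-response curve built from peak responses. Potency given as ratio to diltiazem, calculated from the dose-response curves. Half duration is the time, in minutes, that blood flow stays at one-half of the maximum change.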"}, "Canis familiaris [2]": {"species": "Canis familiaris", "assay": "Antihypertensive activity expressed as the ratio of the potency evaluated by increased vertebral blood flow (VBF) to that of diltiazem.", "assay_type": "functional, Canis lupus familiaris", "summary_of_the_method": "as §1"}, "Cavia porcellus [3]": {"species": "Cavia porcellus", "assay": "(§2) Increase in the coronary blood flow (CBF) was determined in isolated guinea pig heart at a dose of 100 ug/heart", "assay_type": "functional, Artery", "summary_of_the_method": "(§3)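 Hartley guinea pig hearts perfused by the Langendorff method with modified Locke-Ringer solution containing defibrinated rabbit blood, at 40 cm H2O and 29 ± 1 °C. Compounds in saline injected into the aortic cannula at 3, 10, 30 or 100 μg/heart. Coronary flow measured by drop counter; graded by the lowest dose giving an increase of at least 0.5 mL/min.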"}, "Cavia porcellus [4]": {"species": "Cavia porcellus", "assay": "as §2", "assay_type": "functional", "summary_of_the_method": "as §3"}, "Rattus norvegicus [5]": {"tested_on": "Rattus norvegicus", "assay": "Hypotensive activity in SHR (spontaneously hypertensive rats) expressed as change in blood pressure(mmHg) after 1 hr dosing at a concentration of 30 mg/kg", "assay_type": "functional", "summary_of_the_method": "(§4)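 Male spontaneously hypertensive rats, fasted 20 h. Compounds dissolved in deionized water and given orally (30 mg/kg; some at 100 mg/kg). Blood pressure measured by tail-cuff in conscious animals. Change (mmHg) taken from the predosing value at 1 and 4 h, or 1 and 5 h, after dosing. N = 3-6.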"}, "Rattus norvegicus [6]": {"tested_on": "Rattus norvegicus", "assay": "Hypotensive activity in SHR (spontaneously hypertensive rats) expressed as change in blood pressure(mmHg) after 4 hr dosing at a concentration of 30 mg/kg", "assay_type": "functional", "summary_of_the_method": "as §4"}, "Rattus norvegicus [7]": {"tested_on": "Rattus norvegicus", "assay": "Change in blood pressure in spontaneously hypertensive rats 1 hr following 30 mg/kg p.o.", "assay_type": "functional", "settings": "route oral", "summary_of_the_method": "as §4"}, "Rattus norvegicus [8]": {"tested_on": "Rattus norvegicus", "assay": "Hypotensive activity in SHR (spontaneously hypertensive rats) expressed as change in blood pressure(mmHg) after 5 hr dosing at a concentration of 30 mg/kg", "assay_type": "functional", "summary_of_the_method": "as §4"}, "Cavia porcellus [9]": {"species": "Cavia porcellus", "assay": "Increase in the coronary blood flow (CBF) was determined in isolated guinea pig heart at a dose of 30 ug/heart", "assay_type": "functional, Artery", "summary_of_the_method": "as §3"}, "Rattus norvegicus [10]": {"tested_on": "Rattus norvegicus", "assay": "Hypotensive activity in SHR (spontaneously hypertensive rats) expressed as change in blood pressure(mmHg) after 4 hr dosing at a concentration of 100 mg/kg", "assay_type": "functional", "summary_of_the_method": "as §4"}}}
{"smiles": "CSc1ccc(C2Sc3cc(Cl)ccc3N(CCN(C)C)C(=O)C2O)cc1", "note": "(configuration not stated)", "values": [{"measurement": "Half duration", "setting": "Canis familiaris [1]", "value": 35, "unit": "min"}, {"measurement": "Potency ratio", "setting": "Canis familiaris [2]", "value": 0.09}, {"measurement": "Increase in CBF", "setting": "Cavia porcellus [3]", "value": ">0.5", "unit": "mL/min"}]}
{"smiles": "CCOC(=O)OC1C(=O)N(CCN(C)C)c2ccc(Cl)cc2SC1c1ccc(OC)cc1", "note": "(configuration not stated)", "values": [{"measurement": "Half duration", "setting": "Canis familiaris [1]", "value": 44, "unit": "min"}, {"measurement": "Potency ratio", "setting": "Canis familiaris [2]", "value": 0.29}, {"measurement": "Increase in CBF", "setting": "Cavia porcellus [3]", "value": ">0.5", "unit": "mL/min"}]}
{"smiles": "CCCN(C)CCN1C(=O)C(OC(C)=O)C(c2ccc(OC)cc2)Sc2cc(Cl)ccc21", "note": "(configuration not stated)", "values": [{"measurement": "Half duration", "setting": "Canis familiaris [1]", "value": 47, "unit": "min"}, {"measurement": "Potency ratio", "setting": "Canis familiaris [2]", "value": 0.5}, {"measurement": "Increase in CBF", "setting": "Cavia porcellus [4]", "value": ">0.5", "unit": "mL/min"}, {"measurement": "Change in blood pressure", "setting": "Rattus norvegicus [5]", "value": -16, "unit": "delta mmHg"}, {"measurement": "Change in blood pressure", "setting": "Rattus norvegicus [6]", "value": -9, "unit": "delta mmHg"}]}
{"smiles": "C=CCN(C)CCN1C(=O)C(OC(C)=O)C(c2ccc(OC)cc2)Sc2cc(Cl)ccc21", "note": "(configuration not stated)", "values": [{"measurement": "Half duration", "setting": "Canis familiaris [1]", "value": 37, "unit": "min"}, {"measurement": "Potency ratio", "setting": "Canis familiaris [2]", "value": 1}, {"measurement": "Increase in CBF", "setting": "Cavia porcellus [4]", "value": ">0.5", "unit": "mL/min"}, {"measurement": "Change in blood pressure", "setting": "Rattus norvegicus [7]", "value": -29, "unit": "delta mmHg"}, {"measurement": "Change in blood pressure", "setting": "Rattus norvegicus [8]", "value": -17, "unit": "delta mmHg"}]}
{"smiles": "CSc1ccc(C2Sc3cc(Cl)ccc3N(CCN(C)C)C(=O)C2OC(C)=O)cc1", "note": "(configuration not stated)", "values": [{"measurement": "Half duration", "setting": "Canis familiaris [1]", "value": 37, "unit": "min"}, {"measurement": "Potency ratio", "setting": "Canis familiaris [2]", "value": 0.21}, {"measurement": "Increase in CBF", "setting": "Cavia porcellus [3]", "value": ">0.5", "unit": "mL/min"}]}
{"smiles": "CCCCNC(=O)OC1C(=O)N(CCN(C)C)c2ccc(F)cc2SC1c1ccc(OC)cc1", "note": "(configuration not stated)", "values": [{"measurement": "Half duration", "setting": "Canis familiaris [1]", "value": 58, "unit": "min"}, {"measurement": "Potency ratio", "setting": "Canis familiaris [2]", "value": 0.16}, {"measurement": "Increase in CBF", "setting": "Cavia porcellus [9]", "value": ">0.5", "unit": "mL/min"}]}
{"smiles": "COc1ccc(C2Sc3cc(Cl)c(Cl)cc3N(CCN(C)C)C(=O)C2OC(C)=O)cc1.Cl", "note": "(configuration not stated)", "values": [{"measurement": "Half duration", "setting": "Canis familiaris [1]", "value": 53, "unit": "min"}, {"measurement": "Potency ratio", "setting": "Canis familiaris [2]", "value": 0.51}, {"measurement": "Increase in CBF", "setting": "Cavia porcellus [9]", "value": ">0.5", "unit": "mL/min"}]}
{"smiles": "COc1ccc(C2Sc3c(ccc(Cl)c3Cl)N(CCN(C)C)C(=O)C2O)cc1.Cl", "note": "(configuration not stated)", "values": [{"measurement": "Half duration", "setting": "Canis familiaris [1]", "value": 80, "unit": "min"}, {"measurement": "Potency ratio", "setting": "Canis familiaris [2]", "value": 0.62}, {"measurement": "Increase in CBF", "setting": "Cavia porcellus [9]", "value": ">0.5", "unit": "mL/min"}]}
{"smiles": "COc1ccc(C2Sc3cccc(Cl)c3N(CCN(C)C)C(=O)C2O)cc1.Cl", "note": "(configuration not stated)", "values": [{"measurement": "Half duration", "setting": "Canis familiaris [1]", "value": 33, "unit": "min"}, {"measurement": "Potency ratio", "setting": "Canis familiaris [2]", "value": 0.2}, {"measurement": "Increase in CBF", "setting": "Cavia porcellus [3]", "value": ">0.5", "unit": "mL/min"}, {"measurement": "Change in blood pressure", "setting": "Rattus norvegicus [7]", "value": -31.7, "unit": "delta mmHg"}, {"measurement": "Change in blood pressure", "setting": "Rattus norvegicus [6]", "value": -26, "unit": "delta mmHg"}]}
{"smiles": "COc1ccc(C2Sc3cc(Cl)ccc3N(CCN(C)C)C(=O)C2OC)cc1", "note": "(single isomer, unassigned; (+))", "values": [{"measurement": "Half duration", "setting": "Canis familiaris [1]", "value": 47, "unit": "min"}, {"measurement": "Potency ratio", "setting": "Canis familiaris [2]", "value": 0.58}, {"measurement": "Change in blood pressure", "setting": "Rattus norvegicus [7]", "value": -76.8, "unit": "delta mmHg"}, {"measurement": "Change in blood pressure", "setting": "Rattus norvegicus [8]", "value": -56.5, "unit": "delta mmHg"}]}
{"smiles": "COc1ccc(C2Sc3cc(Cl)ccc3N(CCN(C)C)C(=O)C2OC=O)cc1", "note": "(single isomer, unassigned; (+))", "values": [{"measurement": "Half duration", "setting": "Canis familiaris [1]", "value": 44, "unit": "min"}, {"measurement": "Potency ratio", "setting": "Canis familiaris [2]", "value": 0.73}, {"measurement": "Increase in CBF", "setting": "Cavia porcellus [4]", "value": ">0.5", "unit": "mL/min"}, {"measurement": "Change in blood pressure", "setting": "Rattus norvegicus [7]", "value": -60, "unit": "delta mmHg"}, {"measurement": "Change in blood pressure", "setting": "Rattus norvegicus [10]", "value": -72.7, "unit": "delta mmHg"}]}
{"smiles": "COc1ccc(C2Sc3cc(Cl)ccc3N(CCN(C)C)C(=O)C2OCc2ccc([N+](=O)[O-])cc2)cc1", "note": "(single isomer, unassigned; (+))", "values": [{"measurement": "Potency ratio", "setting": "Canis familiaris [2]", "value": 0.58}, {"measurement": "Increase in CBF", "setting": "Cavia porcellus [4]", "value": ">0.5", "unit": "mL/min"}, {"measurement": "Change in blood pressure", "setting": "Rattus norvegicus [7]", "value": -11.5, "unit": "delta mmHg"}, {"measurement": "Change in blood pressure", "setting": "Rattus norvegicus [8]", "value": -8.8, "unit": "delta mmHg"}]}
{"smiles": "CCN(C)CCN1C(=O)C(OC(C)=O)C(c2ccc(OC)cc2)Sc2cc(Cl)ccc21", "note": "(single isomer, unassigned; (+))", "values": [{"measurement": "Half duration", "setting": "Canis familiaris [1]", "value": 46, "unit": "min"}, {"measurement": "Potency ratio", "setting": "Canis familiaris [2]", "value": 0.9}, {"measurement": "Increase in CBF", "setting": "Cavia porcellus [4]", "value": ">0.5", "unit": "mL/min"}, {"measurement": "Change in blood pressure", "setting": "Rattus norvegicus [7]", "value": -55.5, "unit": "delta mmHg"}, {"measurement": "Change in blood pressure", "setting": "Rattus norvegicus [8]", "value": -22.3, "unit": "delta mmHg"}]}
{"smiles": "CCC(=O)OC1C(=O)N(CCN(C)C)c2ccc(Cl)cc2SC1c1ccc(OC)cc1", "note": "(single isomer, unassigned; (+))", "values": [{"measurement": "Half duration", "setting": "Canis familiaris [1]", "value": 64, "unit": "min"}, {"measurement": "Potency ratio", "setting": "Canis familiaris [2]", "value": 1.45}, {"measurement": "Increase in CBF", "setting": "Cavia porcellus [9]", "value": ">0.5", "unit": "mL/min"}, {"measurement": "Change in blood pressure", "setting": "Rattus norvegicus [7]", "value": -67.7, "unit": "delta mmHg"}, {"measurement": "Change in blood pressure", "setting": "Rattus norvegicus [10]", "value": -60.7, "unit": "delta mmHg"}]}
{"smiles": "COc1ccc(C2Sc3cc(Cl)ccc3N(CCN(C)C)C(=O)C2OC(C)=O)cc1.Cl", "note": "(stereo in doubt; 2b)", "values": [{"measurement": "Half duration", "setting": "Canis familiaris [1]", "value": 69, "unit": "min"}, {"measurement": "Potency ratio", "setting": "Canis familiaris [2]", "value": 1.15}, {"measurement": "Increase in CBF", "setting": "Cavia porcellus [9]", "value": ">0.5", "unit": "mL/min"}]}
{"smiles": "COc1ccc(C2Sc3c(Cl)cccc3N(CCN(C)C)C(=O)C2OC(C)=O)cc1.Cl", "note": "(stereo in doubt; 2cc)", "values": [{"measurement": "Half duration", "setting": "Canis familiaris [1]", "value": 72, "unit": "min"}, {"measurement": "Potency ratio", "setting": "Canis familiaris [2]", "value": 0.75}, {"measurement": "Increase in CBF", "setting": "Cavia porcellus [9]", "value": ">0.5", "unit": "mL/min"}]}
{"smiles": "COc1ccc(C2Sc3c(Cl)cccc3N(CCN(C)C)C(=O)C2O)cc1", "note": "(stereo in doubt; (+)-16m)", "values": [{"measurement": "Half duration", "setting": "Canis familiaris [1]", "value": 46, "unit": "min"}, {"measurement": "Potency ratio", "setting": "Canis familiaris [2]", "value": 1.25}, {"measurement": "Increase in CBF", "setting": "Cavia porcellus [9]", "value": ">0.5", "unit": "mL/min"}, {"measurement": "Change in blood pressure", "setting": "Rattus norvegicus [7]", "value": -46.7, "unit": "delta mmHg"}, {"measurement": "Change in blood pressure", "setting": "Rattus norvegicus [6]", "value": -30, "unit": "delta mmHg"}]}
{"smiles": "COc1ccc([C@@H]2Sc3ccccc3N(CCN(C)C)C(=O)[C@@H]2OC(C)=O)cc1", "note": "[DILTIAZEM]", "values": [{"measurement": "Half duration", "setting": "Canis familiaris [1]", "value": 53, "unit": "min"}, {"measurement": "Potency ratio", "setting": "Canis familiaris [2]", "value": 1}, {"measurement": "Increase in CBF", "setting": "Cavia porcellus [9]", "value": ">0.5", "unit": "mL/min"}, {"measurement": "Change in blood pressure", "setting": "Rattus norvegicus [7]", "value": -34, "unit": "delta mmHg"}, {"measurement": "Change in blood pressure", "setting": "Rattus norvegicus [6]", "value": -15, "unit": "delta mmHg"}]}
